ChEMBL document CHEMBL3352082, “Pyrazole derivatives as potent inhibitors of c-Jun N-terminal kinase: synthesis and SAR studies” (Bioorg Med Chem, 2014)

Tests used:
[1] = molecular target: c-Jun N-terminal kinase, JNK (Homo sapiens, UniProt P45983+P53779+P45984); assay: Inhibition of JNK (unknown origin); format: protein assay
[2] = molecular target: Mitogen-activated protein kinase 8 (Homo sapiens, UniProt P45983); assay: Inhibition of FLAG-tagged JNK-1 (unknown origin) transfected in African green monkey COS cells by SDS-PAGE analysis; format: cell-based
Procedure, shortened: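 COS cells transfected with FLAG-tagged JNK-1 and exposed to 0.5 M sorbitol for 30 min to activate JNK-1. FLAG-JNK immunoprecipitated with GST-ATF2 substrate, and the precipitate pretreated with compound and incubated in buffer B. Phosphorylated substrate separated by SDS–PAGE, visualized by autoradiography and quantified by Cerenkov counting through a kinase profiler service.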

Rattus norvegicus [3] = assay: Antiinflammatory activity in po dosed rat paw edema model assessed as inhibition of carrageenan-induced paw edema administered 1 hr prior to carrageenan challenge measured after 1 hr
Rattus norvegicus [4] = assay: Antiinflammatory activity in po dosed rat paw edema model assessed as inhibition of carrageenan-induced paw edema administered 1 hr prior to carrageenan challenge measured after 2 hrs
Rattus norvegicus [5] = assay: Antiinflammatory activity in po dosed rat paw edema model assessed as inhibition of carrageenan-induced paw edema administered 1 hr prior to carrageenan challenge measured after 3 hrs
Rattus norvegicus [6] = assay: Antiinflammatory activity in po dosed rat paw edema model assessed as inhibition of carrageenan-induced paw edema administered 1 hr prior to carrageenan challenge measured after 4 hrs
Rattus norvegicus [7] = assay: Antiinflammatory activity in po dosed rat paw edema model assessed as inhibition of carrageenan-induced paw edema […] measured after 1 hr; format: functional
Procedure, shortened: (§1)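 Rats given test compounds as an oral suspension; 1 h later 1% carrageenan injected into the subplantar region of the right paw. Paw volume read by digital plethysmometer at 1, 2, 3 and 4 h. Reported as mean paw volume (mL) ± SEM with % inhibition; significance p <0.01 / p <0.05. Method after Winter et al.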

Rattus norvegicus [8] = assay: Antiinflammatory activity in po dosed rat paw edema model assessed as inhibition of carrageenan-induced paw edema […] measured after 2 hrs; format: functional; procedure, shortened: as §1
Rattus norvegicus [9] = assay: Antiinflammatory activity in po dosed rat paw edema model assessed as inhibition of carrageenan-induced paw edema […] measured after 3 hrs; format: functional; procedure, shortened: as §1
Rattus norvegicus [10] = assay: Antiinflammatory activity in po dosed rat paw edema model assessed as inhibition of carrageenan-induced paw edema […] measured after 4 hrs; format: functional; procedure, shortened: as §1
Rattus norvegicus [11] = assay: Antiinflammatory activity in rat paw edema model assessed as inhibition of carrageenan-induced paw edema at 50 mg/kg, po administered 1 hr post carrageenan challenge measured after 1 hr; format: functional; settings: in the assay text read “1 hr prior to carrageenan challenge” for “1 hr post carrageenan challenge”; procedure, shortened: as §1
Rattus norvegicus [12] = assay: Antiinflammatory activity in rat paw edema model assessed as inhibition of carrageenan-induced paw edema at 50 mg/kg, po administered 1 hr post carrageenan challenge measured after 2 hrs; format: functional; settings: in the assay text read “1 hr prior to carrageenan challenge” for “1 hr post carrageenan challenge”; procedure, shortened: as §1
Rattus norvegicus [13] = assay: Antiinflammatory activity in rat paw edema model assessed as inhibition of carrageenan-induced paw edema at 50 mg/kg, po administered 1 hr post carrageenan challenge measured after 3 hrs; format: functional; settings: in the assay text read “1 hr prior to carrageenan challenge” for “1 hr post carrageenan challenge”; procedure, shortened: as §1
Rattus norvegicus [14] = assay: Antiinflammatory activity in rat paw edema model assessed as inhibition of carrageenan-induced paw edema at 50 mg/kg, po administered 1 hr prior to carrageenan challenge measured after 4 hrs

Mitogen-activated protein kinase 8, sequence (P45983 whole entry): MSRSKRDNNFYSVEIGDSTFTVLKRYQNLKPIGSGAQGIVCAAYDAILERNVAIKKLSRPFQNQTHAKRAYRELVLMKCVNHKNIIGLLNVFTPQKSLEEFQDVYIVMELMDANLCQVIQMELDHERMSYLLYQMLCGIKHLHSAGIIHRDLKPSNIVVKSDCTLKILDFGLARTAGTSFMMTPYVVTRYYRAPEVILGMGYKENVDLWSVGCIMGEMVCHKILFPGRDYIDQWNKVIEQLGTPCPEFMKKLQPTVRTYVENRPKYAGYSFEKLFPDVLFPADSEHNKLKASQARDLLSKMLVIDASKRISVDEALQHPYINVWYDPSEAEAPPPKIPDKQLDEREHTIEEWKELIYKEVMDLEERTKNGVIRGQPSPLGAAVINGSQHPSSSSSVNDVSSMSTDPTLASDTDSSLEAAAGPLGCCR

Structure (SMILES) | IC50 [2] | inhibition (INH) (Rattus norvegicus [3]) | inhibition (INH) (Rattus norvegicus [4]) | inhibition (INH) (Rattus norvegicus [5]) | inhibition (INH) (Rattus norvegicus [6]) | other results
c1ccc2c(-c3ccncc3)n[nH]c2c1 | – | – | – | – | – | pIC50 [1]: 5.8
O=C(Nc1ccccc1)c1cc(-c2ccccc2)[nH]n1 | 9.6 µM | 32.48% | 35.02% | 45.64% | 30.58% | –
O=C(Nc1cc(Cl)ccc1Cl)c1cc(-c2ccccc2)[nH]n1 | 6.2 µM | 31.02% | 40.16% | 45.47% | 18.9% | –
O=C(Nc1ccc([N+](=O)[O-])cc1)c1cc(-c2ccccc2)[nH]n1 | 9.8 µM | 89.24% | 94.31% | 92.56% | 68.7% | –
COc1ccc(NC(=O)c2cc(-c3ccccc3)[nH]n2)cc1 | 8.1 µM | 33.3% | 79.54% | 81.08% | 66.44% | –
O=C(Nc1ccc(O)cc1)c1cc(-c2ccccc2)[nH]n1 | – | 22.11% | 43.24% | 23.28% | 16.64% | –
O=C(Nc1ccc(Br)cc1)c1cc(-c2ccccc2)[nH]n1 | 5.9 µM | 42.16% | 46.31% | 51.4% | 38.22% | –
O=C(Nc1ccc(Cl)c(F)c1)c1cc(-c2ccccc2)[nH]n1 | 3.1 µM | 68.81% | 72.7% | 90.54% | 64.22% | –
Cc1cc(C)c(NC(=O)c2cc(-c3ccccc3)[nH]n2)c(C)c1 | 11.9 µM | 53.65% | 45.6% | 44.24% | 26.8% | –
CC(=O)c1cccc(NC(=O)c2cc(-c3ccccc3)[nH]n2)c1 | 6.9 µM | 41.3% | 56.7% | 74.32% | 56.8% | –
O=C(NCc1ccccc1)c1cc(-c2ccccc2)[nH]n1 | 9.1 µM | 35.48% | 53.4% | 48.64% | 25.66% | –
O=C(NCc1ccc(Cl)c(Cl)c1)c1cc(-c2ccccc2)[nH]n1 | 5.8 µM | 45.16% | 44.31% | 27.02% | 10.11% | –
O=C(NCc1ccc(F)cc1)c1cc(-c2ccccc2)[nH]n1 | 2.9 µM | 67.86% | 70.27% | 75.27% | 54.66% | –
COc1ccc(CNC(=O)c2cc(-c3ccccc3)[nH]n2)cc1 | 6.1 µM | 41.93% | 39.77% | 32.43% | 16.46% | –
COc1ccc(CNC(=O)c2cc(-c3ccccc3)[nH]n2)cc1OC | 5.8 µM | 54.83% | 46.59% | 43.24% | 24.8% | –
O=C(NCc1ccco1)c1cc(-c2ccccc2)[nH]n1 | 2.8 µM | 73.11% | 81.81% | 91.89% | 66.33% | –
COc1ccc(-c2cc(NC(=O)c3cc(-c4ccccc4)[nH]n3)no2)cc1 | 3.2 µM | 68.81% | 72.72% | 90.54% | 71.66% | –
CC(C)(C)c1cc(NC(=O)c2cc(-c3ccccc3)[nH]n2)no1 | – | 68.6% | 70.6% | 52.8% | 41.7% | –
O=C(Nc1ccc2[nH]c(S)nc2c1)c1cc(-c2ccccc2)[nH]n1 | 2.9 µM | 94.62% | 95.45% | 91.62% | 74.15% | –
O=C(Nc1nccs1)c1cc(-c2ccccc2)[nH]n1 | 6.8 µM | 45.31% | 51.06% | 54.65% | 31.4% | –
O=C(NC1CC1)c1cc(-c2ccccc2)[nH]n1 | 6.2 µM | 69.89% | 85.22% | 88.13% | 55.87% | –
CC(NC(=O)c1cc(-c2ccccc2)[nH]n1)c1cccc2ccccc12 (configuration not stated) | – | – | – | – | – | inhibition (INH) (Rattus norvegicus [7]): 61.29%; inhibition (INH) (Rattus norvegicus [8]): 73.86%; inhibition (INH) (Rattus norvegicus [9]): 74.32%; inhibition (INH) (Rattus norvegicus [10]): 50.64%
O=C(Nc1ccccn1)c1cc(-c2ccccc2)[nH]n1 | 8.9 µM | 33.3% | 79.54% | 81.08% | 64.26% | –
O=C(O)Cc1ccccc1Nc1c(Cl)cccc1Cl [DICLOFENAC SODIUM] | – | – | – | – | – | inhibition in vivo at 50 mg/kg (Rattus norvegicus [11]): 23%; inhibition in vivo at 50 mg/kg (Rattus norvegicus [12]): 36%; inhibition in vivo at 50 mg/kg (Rattus norvegicus [13]): 47%; inhibition in vivo at 50 mg/kg (Rattus norvegicus [14]): 51%
